Calls of active or inactive are those of the source. The rule behind the calls is not given here.
Test system: U-251
Experiment: Antitumor activity against human U251 cells xenografted in BALB/cA mouse assessed as delay in tumor growth at 12.5 to 100 mg/kg, po dosed daily for 11 days
Assay type: functional, organism-based
Conditions: not given
In short: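 Untransfected U251 cells injected subcutaneously into flank or hind leg of female BALB/cA nu/nu mice and grown to about 300 mm³. Mice stratified into groups of 5 with similar mean tumor volume. Dosed orally at 10 mL/kg once daily for 11 days. Vehicle was DMSO/Tween-80 (35:65) diluted 5-fold with saline just before dosing. Tumor volume (length × diameter²/2) measured twice weekly and expressed relative to pretreatment size.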

SMILES	TGI
Nc1ncccc1C(=O)N1CCN(Cc2ccc(C(=O)Nc3ccc(C#Cc4ccccc4)cc3)cc2)CC1	Active

Test system: U-251
Experiment: Suppression of deferoxamine-induced HIF1alpha protein expression in human U251 cells at 0.0001 to 1 uM incubated for 6 hrs by ELISA method
Assay type: functional, cell-based
Conditions: not given
In short: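 Untransfected U251 cells at 4 × 10⁴ cells/well were treated for 6 h with a range of compound concentrations. Conditions were 21% O₂, 2% O₂, or 21% O₂ plus 100 µM deferoxamine. Cells were lysed, lysate diluted fivefold in PBS/1% BSA, and HIF-1α measured by total HIF-1α ELISA. Mean of two wells.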

SMILES	inhibition
O=C(Nc1ccc(C#Cc2ccccc2)cc1)c1ccc(CN2CCN(Cc3cccnc3)CC2)cc1	inactive

Test system: Mus musculus
Experiment: Toxicity in BALB/cA mouse xenografted with human U251 cells assessed as mouse survival at 50 mg/kg/day, po
Assay type: organism-based, U-251
Design: route oral
Conditions: in vivo
In short: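 Survival model: untransfected U251 cells implanted intracranially in athymic mice. Oral dosing once daily for about 50 days. Dose formulated in DMSO/Tween-80 (35:65) and diluted 5-fold with saline immediately before administration.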

SMILES	Survival [days]
Nc1ncccc1C(=O)N1CCN(Cc2ccc(C(=O)Nc3ccc(C#Cc4ccccc4)cc3)cc2)CC1	50

Test system: U-251
Experiment: Suppression of HIF1alpha mRNA expression in human U251 cells
Assay type: functional, cell-based
Conditions: not given

SMILES	inhibition
O=C(Nc1ccc(C#Cc2ccccc2)cc1)c1ccc(CN2CCN(Cc3cccnc3)CC2)cc1	inactive

Test system: Mus musculus
Experiment: Suppression of HIF1alpha mRNA expression in BALB/cA mouse xenografted with human U251 cells at 50 to 100 mg/kg, po after 24 hrs
Assay type: functional, organism-based
Conditions: U-251

SMILES	inhibition
Nc1ncccc1C(=O)N1CCN(Cc2ccc(C(=O)Nc3ccc(C#Cc4ccccc4)cc3)cc2)CC1	inactive
O=C(Nc1ccc(C#Cc2ccccc2)cc1)c1ccc(CN2CCN(Cc3cccnc3)CC2)cc1	inactive

Target: Hypoxia inducible factors; HIF-1-alpha, HIF-2-alpha (Homo sapiens, UniProt Q16665+Q99814)
Experiment: Inhibition of HIF1 signaling in human U251 cells expressing VEGF by VEGF promoter-driven PLAP reporter gene assay
Assay type: cell-based
Conditions: u-251
In short: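 U251/VEGF-PLAP reporter cells seeded at 4.0 × 10⁴ cells/well and incubated overnight before compounds were added. Compounds were dissolved in DMSO and diluted in culture medium, final DMSO ≤0.2% (v/v). Cells grown in DMEM with 10% FBS at 37 °C, 5% CO₂, under 21% O₂ (normoxia) or 2% O₂ (hypoxia).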

SMILES	IC50 [µM]
CN(CCN(C)Cc1cccnc1)Cc1ccc(C(=O)Nc2ccc(C(F)(F)F)cc2)cc1	0.12
O=C(Nc1ccc(C(F)(F)F)cc1)c1ccc(CN2CCOCC2)cn1	0.23
O=C(Nc1ccc(C#CC2(O)CCCCC2)cc1)c1ccc(CN2CCN(Cc3cccnc3)CC2)cc1	> 0.2
O=C(Nc1ccc(C#CC2CCCCC2)cc1)c1ccc(CN2CCN(Cc3cccnc3)CC2)cc1	0.0031
COc1ccc(NC(=O)c2ccc(CN3CCOCC3)cc2)cc1	13.9
O=C(Nc1ccc(C(F)(F)F)cc1)c1ccc(CC2CCN(Cc3ccncc3)CC2)cc1	0.11
O=C(Nc1ccc(C(F)(F)F)cc1)c1ccc(CN2CCN(Cc3cccnc3)CC2)cc1	0.014
O=C(Nc1ccc(CN2CCOCC2)cc1)c1ccc(I)cc1	2.5
COCc1ccc(CN2CCN(Cc3ccc(C(=O)Nc4ccc(C#CC56CC7CC(CC(C7)C5)C6)cc4)cc3)[C@@H](C)C2)cn1	0.0011
Nc1ncccc1C(=O)N1CCN(Cc2ccc(C(=O)Nc3ccc(C#Cc4ccccc4)cc3)cc2)CC1	0.021
O=C(Nc1ccc(C#Cc2ccccc2)cc1)c1ccc(CN2CCN(Cc3cccnc3)CC2)cc1	0.0079
O=C(Nc1ccc(C(F)(F)F)cc1)c1ccc(CN2CCOCC2)s1	1.6
C[C@@H]1CN(Cc2cccnc2)CCN1Cc1ccc(C(=O)Nc2ccc(C(F)(F)F)cc2)cc1	0.013
O=C(Nc1ccccc1)c1ccc(CN2CCOCC2)cc1	5.4
O=C(Nc1ccc(C#CC23CC4CC(CC(C4)C2)C3)cc1)c1ccc(CN2CCN(Cc3cccnc3)CC2)cc1	0.00097
O=C(Nc1ccccc1I)c1ccc(CN2CCOCC2)cc1	> 20
O=C(Nc1ccc(C(F)(F)F)cn1)c1ccc(CN2CCOCC2)cc1	4
Ic1ccc(NCc2ccc(CN3CCOCC3)cc2)cc1	2.5

SMILES	IC50 [µM]
C[C@H]1CN(Cc2ccc(C(=O)Nc3ccc(C(F)(F)F)cc3)cc2)CCN1Cc1cccnc1	0.035
Nc1ncccc1C(=O)N1CCN(Cc2ccc(C(=O)Nc3ccc(C#CC45CC6CC(CC(C6)C4)C5)cc3)cc2)CC1	0.0058
O=C(Nc1ccc(C(F)(F)F)cc1)c1ccc(CN2CCOCC2)nc1	4.5
COCCOCc1ccc(CN2CCN(Cc3ccc(C(=O)Nc4ccc(C#CC56CC7CC(CC(C7)C5)C6)cc4)cc3)[C@@H](C)C2)cn1	0.00047
O=C(Nc1cccc(I)c1)c1ccc(CN2CCOCC2)cc1	2.2
C[C@H]1CN(Cc2cccnc2)CCN1Cc1ccc(C(=O)Nc2ccc(C#CC34CC5CC(CC(C5)C3)C4)cc2)cc1	0.0026
O=C(Nc1ccc(C#Cc2cccnc2)cc1)c1ccc(CN2CCN(Cc3cccnc3)CC2)cc1	0.034
FC(F)(F)c1ccc(/C=C/c2ccc(CN3CCOCC3)cc2)cc1	0.88
O=C(Nc1ccc(I)cc1)c1ccc(CN2CCOCC2)cc1	0.56
CN(C(=O)c1ccc(CN2CCOCC2)cc1)c1ccc(I)cc1.Cl	2.2
O=C(Nc1ccc(C(F)(F)F)cc1)c1ccccc1CN1CCOCC1	> 10
O=C(Nc1ccc(C(F)(F)F)cc1)c1ccc(CN2CCOCC2)cc1	0.28
O=C(Nc1ccc(C(F)(F)F)cc1)c1ccc(CN2CCN(Cc3ccncc3)CC2)cc1	0.0079
C[C@H]1CN(Cc2cccnc2)CCN1Cc1ccc(C(=O)Nc2ccc(C(F)(F)F)cc2)cc1	0.0033
O=C(Nc1ccc(C(F)(F)F)cc1)c1ccc(CN2CCN(Cc3ccccc3)CC2)cc1	0.013
O=C(Nc1ccc(C(F)(F)F)cc1)c1cccc(CN2CCOCC2)c1	> 10
C[C@@H]1CN(Cc2ccc(C(=O)Nc3ccc(C(F)(F)F)cc3)cc2)CCN1Cc1cccnc1	0.03

Test system: Mus musculus
Experiment: Suppression of HIF1alpha protein expression in BALB/cA mouse xenografted with human U251 cells at 50 to 100 mg/kg, po after 24 hrs by ELISA
Assay type: functional, organism-based
Conditions: U-251
In short: (§1)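 Female BALB/cA nu/nu mice bearing subcutaneous untransfected U251 tumors (~300 mm³) got a single oral dose at 10 mL/kg in DMSO/Tween-80 (35:65) diluted 5-fold with saline. Tumors harvested 24 h later, frozen in liquid nitrogen and fragmented, then lysed in Tris pH 7.5/NaCl/Triton X-100 buffer and centrifuged. HIF-1α measured by ELISA, normalized to BCA total protein, expressed as % of vehicle control. Mean of three animals.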

SMILES	inhibition
Nc1ncccc1C(=O)N1CCN(Cc2ccc(C(=O)Nc3ccc(C#Cc4ccccc4)cc3)cc2)CC1	Active
O=C(Nc1ccc(C#Cc2ccccc2)cc1)c1ccc(CN2CCN(Cc3cccnc3)CC2)cc1	Active

Test system: U-251
Experiment: Suppression of hypoxia-induced HIF1alpha protein expression in human U251 cells at 0.0001 to 1 uM incubated for 6 hrs in presence of 25 uM proteasome inhibitor MG132 by ELISA method
Assay type: functional, cell-based
Conditions: not given
In short: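 Untransfected U251 cells (4 × 10⁴/well) were incubated with graded compound concentrations for 6 h under 21% O₂, 2% O₂, or 2% O₂ with 25 µM MG132. Lysates were diluted fivefold in PBS/1% BSA and HIF-1α measured by ELISA. Mean of two wells.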

SMILES	inhibition
O=C(Nc1ccc(C#Cc2ccccc2)cc1)c1ccc(CN2CCN(Cc3cccnc3)CC2)cc1	inactive

Test system: Mus musculus
Experiment: Suppression of HIF1alpha protein expression in BALB/cA mouse xenografted with human U251 cells at 12.5 mg/kg, po after 3 hrs by ELISA
Assay type: functional, organism-based
Design: dose 12.5 mg/kg
Conditions: U-251
In short: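 Single oral dose given to female nude BALB/cA mice with subcutaneous U251 xenografts. Tumors collected at 3, 12, 16 and 24 h after dosing. HIF-1α in total tumor extracts measured by ELISA and normalized to total protein. Mean ± SD reported.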

SMILES	inhibition
Nc1ncccc1C(=O)N1CCN(Cc2ccc(C(=O)Nc3ccc(C#Cc4ccccc4)cc3)cc2)CC1	Active

Test system: U-251
Experiment: Suppression of hypoxia-induced HIF1alpha protein expression in human U251 cells at 0.0001 to 1 uM incubated for 6 hrs by ELISA method
Assay type: functional, cell-based
Conditions: not given
In short: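 Untransfected U251 cells at 4 × 10⁴ cells/well were exposed to compound for 6 h under hypoxia (2% O₂), with normoxia (21% O₂) as comparison. Cells were lysed in Tris/NaCl/Triton buffer, lysate diluted fivefold in PBS with 1% BSA, and HIF-1α quantified by ELISA. Mean of two wells.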

SMILES	inhibition
O=C(Nc1ccc(C#Cc2ccccc2)cc1)c1ccc(CN2CCN(Cc3cccnc3)CC2)cc1	Active

Test system: Mus musculus
Experiment: Suppression of HIF1alpha protein expression in BALB/cA mouse xenografted with human U251 cells at 6.25 to 12.5 mg/kg, po after 24 hrs by ELISA
Assay type: functional, organism-based
Conditions: U-251
In short: as §1

SMILES	inhibition
COCCOCc1ccc(CN2CCN(Cc3ccc(C(=O)Nc4ccc(C#CC56CC7CC(CC(C7)C5)C6)cc4)cc3)[C@@H](C)C2)cn1	Active

Test system: Mus musculus
Experiment: Toxicity in BALB/cA mouse xenografted with human U251 cells assessed as reduction in body weight at 12.5 to 100 mg/kg, po dosed daily for 11 days
Assay type: organism-based, U-251
Design: dose 12.5-100 mg/kg, route oral
Conditions: in vivo, 264 h
In short: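 Female BALB/cA nu/nu mice carried subcutaneous untransfected U251 tumors of about 300 mm³, 5 per group. Given oral doses at 10 mL/kg once daily for 11 days in DMSO/Tween-80 (35:65) diluted 5-fold in saline. Body weight was followed alongside tumor volume.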

SMILES	Activity
Nc1ncccc1C(=O)N1CCN(Cc2ccc(C(=O)Nc3ccc(C#Cc4ccccc4)cc3)cc2)CC1	Non-toxic

Test system: Mus musculus
Experiment: Toxicity in BALB/cA mouse xenografted with human U251 cells assessed as reduction in body weight at 12.5 mg/kg, po after 24 hrs
Assay type: organism-based, U-251
Design: dose 12.5 mg/kg, route oral; scale not given: the % may be the effect or the level left
Conditions: in vivo
In short: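 Nude female BALB/cA mice bearing subcutaneous U251 tumors received one oral dose (10 mL/kg; DMSO/Tween-80 35:65 diluted 5-fold with saline). Body weight was compared with vehicle controls 24 h after dosing.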

SMILES	Activity [%]
COCCOCc1ccc(CN2CCN(Cc3ccc(C(=O)Nc4ccc(C#CC56CC7CC(CC(C7)C5)C6)cc4)cc3)[C@@H](C)C2)cn1	92

Source: ChEMBL document CHEMBL3351307, “Synthesis and structure-activity relationships of novel, potent, orally active hypoxia-inducible factor-1 inhibitors” (Bioorg Med Chem, 2014)
